Bioassay records deposited in PubChem by Broad Institute.
This is a sample that favours compounds with a hit; in the whole collection about 4% have one here.
E-sel inducer = E-selectin induction in HUVECs, primary screen, imaging, HUVEC, immunofluorescence imaging, single point; P16581; normalized: neutral wells 0, TNF-alpha wells 100; activation, % at 7.58 µM; hit rate 0.37% among 260,000;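 active means mean E-selectin-positive cell signal at least 10% of the positive control, reached in at least 60% of replicates, without over 20% cell loss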
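System: HUVEC / Compound: single concentration / Signal: immunofluorescence imaging / Read-out: percent E-selectin-positive cells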
C2C12 statin = suppressors of statin myotoxicity in C2C12 myotubes, primary screen, cell-based, single point, plate reader. C2C12 myotubes + simvastatin, ATP luminescence, 48 h; scaled: DMSO 0, geranylgeraniol control 100. rescue of ATP level, % at 7.49 µM. hit rate 0.78% among 330,000. AID 602340, 2012;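 active means mean ATP rescue above about 67%, or every replicate alone reaching that limit, limit read from the data, passing the limit was not always enough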;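 further: myotubes were challenged with 10 µM simvastatin during compound exposure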
SIRT5 block = SIRT5 desuccinylase inhibitors, primary screen, biochemical, fluorescence imaging, single point, set 5; Purified SirT5, succinyl-peptide AMC, trypsin-coupled fluorescence; NAD-dependent protein deacylase sirtuin-5, mitochondrial (Homo sapiens), Q9NXA8; inhibition, % at 15 µM; hit rate 1.1% among 330,000; in the data active means inhibition above about 15%
Target sequence (Q9NXA8 whole entry, looked up): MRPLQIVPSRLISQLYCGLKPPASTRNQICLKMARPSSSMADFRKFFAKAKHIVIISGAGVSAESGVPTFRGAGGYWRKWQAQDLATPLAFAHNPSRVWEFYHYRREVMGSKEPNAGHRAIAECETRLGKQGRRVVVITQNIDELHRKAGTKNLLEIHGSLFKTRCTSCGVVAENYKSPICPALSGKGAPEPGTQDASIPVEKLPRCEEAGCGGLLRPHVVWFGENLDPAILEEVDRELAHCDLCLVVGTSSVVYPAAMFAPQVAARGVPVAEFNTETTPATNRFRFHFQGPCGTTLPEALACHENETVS
FN deposit inh = inhibitors of fibronectin matrix deposition, primary screen, AH1F cells, Alexa488-fibronectin fluorescence, plate reader | AH1F fibroblasts, overnight | inhibition, % at 12.6 µM | hit rate 0.086% among 350,000 | AID 743247, 2014;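 active means mean inhibition across replicates of 30% or more, regardless of how many single replicates reach that level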;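 further: positive control wells lacked labelled fibronectin entirely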
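Assay system: AH1F fibroblasts / Quantity: 10000 cells per well / Medium: DMEM plus 2% serum, read in PBS / Reagent: labelled fibronectin 24 nM / Dosing: single dose, pinned / Times: 1 h cell attachment, overnight exposure to compound and label / Signal: fluorescence, ex 485 nm, em 525 nm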
FGF22 binding = binders of human FGF22 protein, primary screen, FGF22 synaptogenesis inhibitor project, biophysical, thermal shift, single point; recombinant FGF22 thermal shift, SYPRO orange fluorescence; percent of sucrose octasulfate shift, DMSO zero; activity (Tm shift, normalised), % at 9.99 µM; hit rate 1.5% among 340,000;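 active means mean Tm shift, scaled 0 neutral to 100 positive control, at about 1.3% or above, every replicate too, limit read from the data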
Target sequence (Q9HCT0 whole entry, looked up): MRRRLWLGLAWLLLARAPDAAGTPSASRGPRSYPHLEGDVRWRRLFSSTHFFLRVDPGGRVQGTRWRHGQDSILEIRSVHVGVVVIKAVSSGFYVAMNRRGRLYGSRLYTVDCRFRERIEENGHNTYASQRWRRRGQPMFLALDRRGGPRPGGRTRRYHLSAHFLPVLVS
rRNA inh HTS = reduced GFP signal of wild-type E. coli, primary screen, bacterial rRNA inhibitor project, GFP/RFP fluorescence, OD600, single point | E. coli WT GFP vs humanized-ribosome RFP mutants, 24 h; stronger effect = lower value; DMSO median 0, no signal -100 | GFP signal change (wild-type ribosome), % (test concentration not listed) | hit rate 1.6% among 350,000;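 active means significant combined selectivity score with lowered wild-type GFP, culture density cut under 30%, mutant RFP and density less affected; inactive means any of these conditions unmet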
* hit, by the source's call; / = no result shown; ! = a repeat was not active.

SMILES	E-sel inducer	C2C12 statin	SIRT5 block	FN deposit inh	FGF22 binding	rRNA inh HTS
COc1cccc(-c2cn(CC[C@@H]3CC[C@H](NC(=O)CC4CC4)[C@H](CO)O3)nn2)c1	-0.3	10.7	1.6	-1.9	-0.3	-2.1
C[C@@H]1CN([C@H](C)CO)C(=O)c2cc(NS(=O)(=O)c3ccc(Cl)cc3)ccc2O[C@@H](C)CCCCO[C@H]1CN(C)C(=O)Nc1ccc(C(F)(F)F)cc1	0.6	/	22.4*	/	-0.8	-2.4
O=C(NCCc1c[nH]c2ccccc12)c1cc2sccc2n1Cc1ccccc1	0.3	9.8	/	4.7	/	/
CC(C(=O)Nc1ccccc1-c1ccccc1)N1CCN(Cc2ccccc2)CC1 (stereo not given)	-0.1	18.2	-0.8	-4.4	43.1*	-38.5
C[C@H]1CN([C@@H](C)CO)C(=O)c2cc(NC(=O)Nc3ccc(F)cc3)ccc2O[C@@H]1CN(C)S(=O)(=O)c1ccc(Cl)cc1	2.5	-23.8	0.9	/	0.2	-1.7
CCOc1cc(NC(=S)NCCc2ccccc2)c(OCC)cc1NC(C)=O	0.3	/	-2.2	2.6	43.4*	-0.3
Cc1ccc(C(=O)Nc2scc(-c3ccccc3)c2C(=O)O)o1	-3.7	/	-1.5	-10.5	0.5	-34.2*
C[C@@H]1CCCCO[C@H](CN(C)Cc2ccncc2)[C@H](C)CN([C@H](C)CO)C(=O)c2cc(NC(=O)Nc3ccc(C(F)(F)F)cc3)ccc2O1	-0.3	/	1.5	/	-1.9	-3.3
O=C(CCl)N=c1sccn1Cc1ccccc1Cl	/	/	-2.4	21.8	0.0	-4.2
Cc1ccc(OCCn2c(=S)[nH]c3c(N)ncnc32)cc1	0.3	4.5	-4.8	-0.9	0.3	-37.2*
COc1ccc(CCNC(=O)c2ccc([N+](=O)[O-])cc2)cc1	5.8	/	-3.5	-11.4	-0.2	5.4
Cc1ccccc1NC(=O)/C=C1\SC(=O)NC1=O	/	/	-1.1	16.5	43.9*	-8.0
C[C@H]1CN([C@@H](C)CO)C(=O)Cc2cc(NC(=O)Cn3cnnn3)ccc2O[C@H]1CN(C)Cc1ccc(-c2ccccc2)cc1	0.1	16.4	3.3	/	0.0	-2.7
Cc1ccc(S(=O)(=O)NCCC(=O)Nc2ccc(Cl)c(Cl)c2)cc1C	/	-1.7	-2.1	9.7	46.6*	-60.6
O=C(NC(O)C(=O)c1ccccc1)c1ccccn1 (stereo not given)	50.2*	20.4	-0.7	1.5	-0.1	1.8
CN(C)CCN(C(=O)c1ccc2c(c1)OCCO2)c1nc2ccc(Cl)cc2s1	0.3	-1.4	1.3	-3.3	0.1	-1.3
CCn1ncc(Br)c1C(=O)Nc1cc([N+](=O)[O-])ccc1C	/	/	-0.9	1.6	0.1	-2.9
CC1CCN(c2ccccc2NC(=S)NC(=O)c2ccco2)CC1	/	-2.8	/	/	/	/
O=C(O)c1c(C(=O)O)c(-c2ccc(Cl)c(Cl)c2)n2c1CSC2	58.4*	-3.9	-1.6	5.3	1.1	10.0
COc1cc(C)ccc1OCc1cc(C(=O)N2CCC(c3ccc(F)cc3)C2)no1 (stereo not given)	/	-2.4	-2.0	8.3	0.0	-14.4*
CCOC(=O)C1=C(CN2CCOCC2)NC(=O)NC1c1cccc([N+](=O)[O-])c1 (stereo not given)	0.8	6.2	16.1*	-9.6	0.2	3.1
O=C(C1CCOCC1)N1CC2(C1)[C@H](c1ccccc1)[C@H](CO)N2Cc1ccccc1F	-0.2	/	0.9	-2.0	/	-0.1
COc1ccc(C(=O)Nc2ccc(S(=O)(=O)N3CCCC3)cc2)cc1	/	/	-0.7	3.3	0.4	-32.4*
O=C(CSCc1ccc(Cl)cc1)N/N=C/c1c(Cl)cccc1Cl	/	/	2.6	-10.0	0.5	6.5
